Test results reported in the EternaBench riboswitch data.

Assays:
[1] = system: MS2 coat protein; test: apparent Kd, MS2 coat protein; higher = weaker binding; RNA-MaP array; theophylline 2 mM where present
In short: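 The apparent Kd is the median of filtered binding-curve fits, one per cluster, to green signal normalised to red-channel RNA signal and control-cluster median Fmax. The clusters were on Illumina sequencing chips, and stalled E. coli RNA polymerase had transcribed the designs on them. Titration used SNAP-549-labelled MS2 coat protein from 0.7 or 1.5 nM, doubling to 3 µM, without and then with constant ligand, in 100 mM Tris-HCl pH 7.5, 80 mM KCl, 4 mM MgCl2, BSA, DTT, yeast tRNA and Tween-20.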

[2] = system: MS2 coat protein; test: apparent Kd, MS2 coat protein; higher = weaker binding; RNA-MaP array
In short: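 Designed RNAs were produced on an Illumina sequencing chip by transcription of sequenced DNA templates. Binding to fluorescently labeled MS2 coat protein (1.5 nM to 3 μM) was measured at room temperature with or without input ligand. The apparent Kd is the median of per-cluster binding-curve fits. Designs were excluded when measured on fewer than 10 clusters.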

[3] = designed as: OFF switch for theophylline, no ligand
[4] = ligand present: theophylline, designed as: OFF switch for theophylline
[5] = designed as: ON switch for theophylline, no ligand
[6] = ligand present: theophylline, designed as: ON switch for theophylline
[7] = designed as: OFF switch for flavin mononucleotide, no ligand
[8] = ligand present: flavin mononucleotide, designed as: OFF switch for flavin mononucleotide
[9] = designed as: ON switch for flavin mononucleotide, no ligand
[10] = ligand present: flavin mononucleotide, designed as: ON switch for flavin mononucleotide

GUACAUGAGGAUCACCCAUGUGGUAGGGAUACCAGCCAGAAGAAAGGCCCUUGGCAGCUUGUAUUUAGUGUGGGUUUGUUUGUUC
apparent Kd [1, 3]: 23.4 nM | apparent Kd [1, 4]: 54.9 nM

ACAUGAGGAUCACCCAUGUUCCUCAUUGAUACCAGUGAAUUUAGACGCCCUUGGCAGCGAGUUUUUUUAGAAGAAGUUUUUUUUU
apparent Kd [1, 3]: 782 nM | apparent Kd [1, 4]: 1070 nM

AUAUGAUCAUAGGAUACCAGAAAUGGUAUUCCUUUAUUUCUUACAUGAGGAUCACCCAUGUUCCCUUGGCAGCUUAUGAUCAUAU
apparent Kd [1, 3]: 126 nM | apparent Kd [1, 4]: 115 nM

AGUGUUAUAACUGAUACCAGACUUUUGCUUAUACAUGAGGAUCACCCAUGUAAAAUGGUUGUCCCUUGGCAGCAGAAGUUACACA
apparent Kd [1, 5]: 69.1 nM | apparent Kd [1, 6]: 327 nM

UUAUAUAUACAUGAGGAUCACCCAUGUGAUACCAGCCUGGAAACAGGCCCUUGGCAGCACAAAUACUCCAGAAAAUAUAAUAAAU
apparent Kd [1, 3]: 26.7 nM | apparent Kd [1, 4]: 199 nM

CGAACAAAACUAAAUAAACAACUGGGUGAUACCAGUACAUGUGCGUACCCUUGGCAGCAUCCGGCCACAUGAGGAUCACCCAUGU
apparent Kd [1, 5]: 64.7 nM | apparent Kd [1, 6]: 119 nM

UGUUUGGUGCGCGAGUGUUGGAUAAUUGAUACCAGUGUAGAAGUGCGCCCUUGGCAGCGAAUCCUAACAUGAGGAUCACCCAUGU
apparent Kd [1, 5]: 46.1 nM | apparent Kd [1, 6]: 57.8 nM

UGUAACAUGAGGAUCACCCAUGUGAGUGAUACCAGAUUAGUAUUAGUCCCUUGGCAGCACAUUGGGCGAGUGUAUAGUCUAUGCG
apparent Kd [1, 5]: 154 nM

AAGGUGAUCCCAGAUACCAGCUCAACAUGAGGAUCACCCAUGUACGGGACGAAAGUCCCGGGCCCUUGGCAGCUGGGUUGCCAAG
apparent Kd [1, 5]: 193 nM | apparent Kd [1, 6]: 123 nM

AAAUAAAUAACUGAUACCAGUGUACUGACAUGAGGAUCACCCAUGUUGGGUUUUGUUGUACACCCUUGGCAGCAGAAAUAUAAAA
apparent Kd [1, 3]: 35.3 nM | apparent Kd [1, 4]: 73 nM

GAGCUGAUGUAGAGCGAAUAUACGAGAGAUACCAGUACAGAAAUGUACCCUUGGCAGCUCAACUUUACAUGAGGAUCACCCAUGU
apparent Kd [1, 3]: 13.8 nM | apparent Kd [1, 4]: 15.3 nM

UGACAUUGCUCAGAUACCAGACAUGAGGAUCACCCAUGUACCAAGAAAACGUACAAUAAUGUCCCUUGGCAGCUGAGCAAUGUCU
apparent Kd [1, 3]: 101 nM | apparent Kd [1, 4]: 549 nM

CAUACUUUAGUAUGUUAUGUGGACAGUGAUACCAGAUACGAAAGUAUCCCUUGGCAGCACAACAUGAGGAUCACCCAUGUAUUUU
apparent Kd [1, 5]: 23 nM | apparent Kd [1, 6]: 13.6 nM

UUAGAUAUGACAGAUACCAGCGUGUUGUAGAACAUGAGGAUCACCCAUGUAGUGAUCAAGCGCCCUUGGCAGCUGGUAUGUUUGG
apparent Kd [1, 5]: 170 nM | apparent Kd [1, 6]: 221 nM

ACAUUAGUUGGCGAUACCAGCUAUAGGCCUUCUGGGCGACAUGAGGAUCACCCAUGUGAUGGCCCUUGGCAGCGCUGAUUGAUGU
apparent Kd [1, 5]: 151 nM | apparent Kd [1, 6]: 41.4 nM

GGGUAAGAUCCGGAUACCAGCGAACAUGAGGAUCACCCAUGUGAAAUAAGAUAGAAUAAACGCCCUUGGCAGCCGAAAUAGAGUU
apparent Kd [1, 5]: 77.3 nM | apparent Kd [1, 6]: 30.1 nM

UCGUGUAUAUCGGAUACCAGUGAAAACGAUACAUGAGGAUCACCCAUGUGAGUUGAUGUACACCCUUGGCAGCUGUAUAUAUCUA
apparent Kd [1, 5]: 19.3 nM

UUCUACAUGAGGAUCACCCAUGUGGGUGAUACCAGCACUUUUUGGUGCCCUUGGCAGCACAUGAGAAUACCGUACGAUCGGCGAU
apparent Kd [1, 5]: 265 nM | apparent Kd [1, 6]: 700 nM

ACUCUGUCGGGUGAUACCAGCCUCGGCACAUCUCGCGCCGAACAUGAGGAUCACCCAUGUGGCCCUUGGCAGCACAUGACAAAUC
apparent Kd [1, 5]: 328 nM | apparent Kd [1, 6]: 83.1 nM

AUUCAUAAUUGGGUAAAUGGAUAGAGUGAUACCAGUCAUAUACAUGACCCUUGGCAGCACAAGGACAUGAGGAUCACCCAUGUCA
apparent Kd [1, 5]: 24.2 nM | apparent Kd [1, 6]: 16.3 nM

AGAUUACAUGUUUUAAUACGGAAAACUGAUACCAGUGUAUCUAUUCACCCUUGGCAGCAGCAACAUGAGGAUCACCCAUGUAUUA
apparent Kd [1, 5]: 19.2 nM | apparent Kd [1, 6]: 19.2 nM

UCACGUGGGAAUGAUACCAGCCACAUGAGGAUCACCCAUGUGCAUGGUGUGAGCUUCACGGGCCCUUGGCAGCAUUUCAAGUCGC
apparent Kd [1, 3]: 48 nM | apparent Kd [1, 4]: 69.5 nM

AAUUUGUCGGGUGAUACCAGCCUCGGCGCAUCUCGCGCUGAACAUGAGGAUCACCCAUGUGGCCCUUGGCAGCACAUGACAAAUC
apparent Kd [1, 5]: 554 nM | apparent Kd [1, 6]: 37.3 nM

ACAUGAGGAUCACCCAUGUCUGCCUCGGAUACCAGCGGAAGAAAACGCCCUUGGCAGCCGAACAUGAGGAUCACCCAUGUAGGCU
apparent Kd [1, 5]: 48.2 nM | apparent Kd [1, 6]: 56.8 nM

CAUGGGUGGGUGCUGCCACCCAUUGGUGAUACCAGCAUCGAAAGAUGCCCUUGGCAGCACCAACAUGAGGAUCACCCAUGUAAUA
apparent Kd [1, 5]: 118 nM | apparent Kd [1, 6]: 320 nM

AUAGUCUAGAGUGAUACCAGACUACAUGAGGAUCACCCAUGUAUCUUUUGGUUAUCAUGUGUCCCUUGGCAGCACGCAUGUAUAG
apparent Kd [1, 3]: 10.1 nM | apparent Kd [1, 4]: 24.5 nM

GAUCUGUCGGGUGAUACCAGCCUCGGCGCGUCUCGCGCUGAACAUGAGGAUCACCCAUGUGGCCCUUGGCAGCACAUGACAAAUC
apparent Kd [1, 5]: 574 nM | apparent Kd [1, 6]: 44.2 nM

AUAUGAUCAUGUGAUACCAGAAAUGGUAUUCCUCGCUGGAUUACAUGAGGAUCACCCAUGUUCCCUUGGCAGCAUAUGAUCAUAU
apparent Kd [1, 3]: 21.4 nM | apparent Kd [1, 4]: 269 nM

AAUAACAUGAGGAUCACCCAUGUAAAAGAUACCAGAUGCAUGAUGAUCCCUUGGCAGCUUAAAACGCGAUUGAUUACAAUCGCGA
apparent Kd [1, 5]: 33.3 nM | apparent Kd [1, 6]: 107 nM

AUCGUACCUGAUGAUACCAGCAAGUGAUCAUAACAUGAGGAUCACCCAUGUAAUCAGUGAUGCCCUUGGCAGCAUAGUCGAUACA
apparent Kd [1, 5]: 164 nM | apparent Kd [1, 6]: 99.8 nM

UAUAUAUAUAGGGAUACCAGCAGAGAAAACGUUUAUCCUAACAUGAGGAUCACCCAUGUAUGCCCUUGGCAGCUUUAUAUAUAUA
apparent Kd [1, 3]: 22.9 nM | apparent Kd [1, 4]: 31.2 nM

UCGUGUGUUUCGGAUACCAGUGUGGUCGAUACAUGAGGAUCACCCAUGUUAGAGGAGGUACACCCUUGGCAGCCGGCUGUUGCGG
apparent Kd [1, 5]: 108 nM | apparent Kd [1, 6]: 51.1 nM

UUGAUUACCCAAGCGUGAUGGUCCUAGGAACGAGGACCGGUACGGCCGCCACUCGCAAGCAAACAUGAGGAUCACCCAUGUUUAU
apparent Kd ([2]; designed as: OFF switch for tryptophan, no ligand): 13.1 nM | apparent Kd ([2]; ligand present: tryptophan, designed as: OFF switch for tryptophan): 23 nM

AACGUACAUGAGGAUCACCCAUGUGAGGAUAUGCCUAAAGAGUUCUAAGCAUCCAAGGGCAGAAGGCACAUGAA
apparent Kd [2, 7]: 99.1 nM | apparent Kd [2, 8]: 140 nM

CGUCUGUGAGGAUAUGGUCGAGGUUGGUGAAUUACUUACAUCCAGAAGGCACAUGAGGAUCACCCAUGUACAUC
apparent Kd [2, 7]: 10.5 nM | apparent Kd [2, 8]: 13.8 nM

CUUUGUGGCCAAGGAUAUCCUGGCACAGUACAUGAGGAUCACCCAUGUCGAAGACAUGGUCGUACGGAGAAGGUGGGCACCCUC
apparent Kd [2, 9]: 511 nM

AGAUUCUCUGAAGGAUAUCGCGUUUAUUUCGAGCGAGAAGGUCAAUUAUGGGAGAUGCACAUGAGGAUCACCCAUGUUCGAAAA
apparent Kd [2, 7]: 339 nM | apparent Kd [2, 8]: 119 nM

CUGCUCUGUACUGAAGGAGAUACAUGAGGAUCACCCAUGUGCAGAAGGUGCUCAUUAAUAAUCGGCAAGGAUAUGCGGGCUUGA
apparent Kd [2, 9]: 925 nM | apparent Kd [2, 10]: 390 nM

UACUCACAUGAGGAUCACCCAUGUUGUCUCAAGAUAGGAUAUGACUGGCUAUGCAUCGGUUCAGAAGGAUCUUCUA
apparent Kd [2, 9]: 19.7 nM | apparent Kd [2, 10]: 11.3 nM

GACCAUCACCAGAAGGUCCUCCACCAGCGAGAUCCGACAUGAGGAUCACCCAUGUACUGUGGAUGGAAGGAUAUGGAAGGCUCU
apparent Kd [2, 7]: 46.9 nM | apparent Kd [2, 8]: 116 nM

CUGCAGACCCAGAAGGUUCACAUGAGGAUCACCCAUGUGCCUAUCAAUAAGUAAGGUAAAGGCUGAAAGGAUAUGGGUAAAGGA
apparent Kd [2, 9]: 10.7 nM | apparent Kd [2, 10]: 8.47 nM

UGAUGUAACAGAGGAUAUCACUCAAAUGCGGGCAUGUCGCACAUGUACAUGAGGAUCACCCAUGUUGAGAAGGCUGUGGUGCAA
apparent Kd [2, 9]: 145 nM | apparent Kd [2, 10]: 47.5 nM

UACAUGAGGAUCACCCAUGUUUAUUGGUAGAACGGAUAAUGGGAGGAUAUGAACCGAUCAGAUCAUCAGAAGGCCCUUAAUGGG
apparent Kd [2, 9]: 29 nM | apparent Kd [2, 10]: 20 nM

GGAAAACCUCGAGGAUAUAGCACAUGAGGAUCACCCAUGUACCAUAAGUGUUGACAAAAGAGAGACUAGAAGGCGAAUCAAACC
apparent Kd [2, 9]: 13.1 nM | apparent Kd [2, 10]: 11.6 nM

AAAGACGACCAGAAGGAGCCGCCACAUGAGGAUCACCCAUGUAUGCAAAGAUAACUGGGUUAACGCUAGGAUAUGGUGGAGAAA
apparent Kd [2, 7]: 63.5 nM | apparent Kd [2, 8]: 44.1 nM
